Laboratory results published in the EternaBench riboswitch data.

Test system: MS2 coat protein
Assay: apparent Kd, MS2 coat protein; higher = weaker binding; RNA-MaP array; FMN 200 µM where present
Procedure, shortened: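 In 100 mM Tris-HCl pH 7.5, 80 mM KCl, 4 mM MgCl2, BSA, DTT, yeast tRNA and Tween-20, SNAP-549-labelled MS2 coat protein was titrated from 0.7 or 1.5 nM, doubling to 3 µM, over designs transcribed by stalled E. coli RNA polymerase on Illumina sequencing-chip clusters. This was done first without ligand, then with ligand held constant. After green signal was normalised to red-channel RNA signal and control-cluster median Fmax, the apparent Kd was taken as the median of filtered per-cluster binding-curve fits.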

[1] = designed as: OFF switch for flavin mononucleotide, no ligand
[2] = ligand present: flavin mononucleotide, designed as: OFF switch for flavin mononucleotide
[3] = designed as: ON switch for flavin mononucleotide, no ligand
[4] = ligand present: flavin mononucleotide, designed as: ON switch for flavin mononucleotide

Sequence | apparent Kd [1] | apparent Kd [2] | apparent Kd [3] | apparent Kd [4]
CUUGGUACUCGAGGAUAUCACAUGAACUACCGAACAUGAGGAUCACCCAUGUGAGAAGGCGAGUUCUGUCCGAUAAAAUUACUC | 6.68 nM | 11 nM |  | 
GGGAGACAUGAGGAUCACCCAUGUGAAAACGUGGCAGGAUAUCCAUGGAAACCAUACUGUGGAGAAGGGCCUUGUC |  |  | 77.9 nM | 40.5 nM
UAUAUAUAGUAAGGAUAUGUAAUUAUCUUAUAAACAGAAGGUACUGACAUGAGGAUCACCCAUGUUUUAGUGUGGGCAUGUAGA | 56.9 nM | 60.1 nM |  | 
GUGGUGGGUUGAGGAUAUUGGUUGUUGUUGUCCCACAUGAGGAUCACCCAUGUGGGUUGUGGUUUUGAGAAGGUUGGUUGCCGG |  |  | 18.8 nM | 16.6 nM
AGCGGCGCGGGCCACCGCAGAACCAGAAGGACAUGAGGAUCACCCAUGUAACAAAACAGGGCGGUGUAGGAUAUGGCAGGCUCG | 35.9 nM | 83.2 nM |  | 
GGGCAAUUAGGAUAUACAUGAGGAUCACCCAUGUGGAAGCCCGGACAGGUAAUCCACUGUAGAAGGGAUUGCGG | 14.8 nM | 15 nM |  | 
UGAUAGGACAGAGGAUAUACGUGCUAGAGAUACUAGCAAAAUUAAAUAACAUGAGGAUCACCCAUGUAGAAGGCUGUCCUAUCU | 5.01 nM | 7.01 nM |  | 
GGUUGUCAUCGUCAUCCUUUCGGUACAUGAGGAUCACCCAUGUAGGAUAUGCUGCAUUCGAUGUGGCAGAAGGGCGUGUGUGUU | 23.5 nM | 41 nM |  | 
AAGUUAUUAGGAUAUACUUGUGCGAUUUAUACGUUGAUAUUACAUGAGGAUCACCCAUGUAGAAGGAAUAAAAA | 20.8 nM | 17.4 nM |  | 
UACAACUUCGUAGGAUAUGUAUAUAAUUUCUACAUGAGGAUCACCCAUGUUAGCAUUUUUUAUUGACAGAAGGACGUAAUCUAA |  |  | 7.55 nM | 5.89 nM
CUGGUGUGAGGAUAUCUACGCCAUGUCUUUGACAUGGCGCAAGAGAAGGCACAUGAGGAUCACCCAUGUACUUC | 21.7 nM | 74.4 nM |  | 
GACUGAUUACAGAAGGUGUUUGACAUGAGGAUCACCCAUGUGUUAUUCAGUUUCAUUGAAUUUAACAAGGAUAUGUAUAUAUCA |  |  | 220 nM | 101 nM
AUUAUUGGCUAAGGAUAUGGAUACAUGAGGAUCACCCAUGUAUAAUUUGUGAUCAUAUAAAUGAUCCAGAAGGUAGCUGUUUAU | 81.6 nM | 220 nM |  | 
AAUAACCAAGGAUAUACAUGAGGAUCACCCAUGUGGCGUCUGCGAGCUACAUCCCUUAGUAGAAGGUGGACCAG | 23.4 nM | 27 nM |  | 
CAGGGAACAGGAUAUACAUGAGGAUCACCCAUGUGUUCCAGCUAGGAAACUAGCAAAUGUAGAAGGGUUCCCUG | 174 nM | 922 nM |  | 
AGCAUGCUAGGAUAUACGGGACAUUAGGGUUCGUCGUAUGGACAUGAGGAUCACCCAUGUAGAAGGAGCGUGCA | 20.7 nM | 44.2 nM |  | 
GAAAUAAUGUAAGGAUAUACAUGAGGAUUUCUCGUAGAAGGUACAAGACAUGAGGAUCACCCAUGUGUCGCUCCGUAGAGCGUA |  |  | 308 nM | 299 nM
GGCUACGUUUCGUAGCAGUGUCAUCGAGAAGGCCCUGACAUGAGGAUCACCCAUGUUGUUACAUGGGAGGAUAUCGAUGAUACU |  |  | 13.3 nM | 5.12 nM
UCUACGCGAAUCCAGAUGGAUAGCACAUGAGGAUCACCCAUGUAGGAUAUGCUACACAAAGUGUAGCAGAAGGACAAGCGUAGA | 28.3 nM | 32.3 nM |  | 
UAUAUAUAGUAAGGAUAUGUAUAUAUUUUACAAACAGAAGGUACUGACAUGAGGAUCACCCAUGUUUUAGUGUGGGCAUGUAGA | 57.8 nM | 60 nM |  | 
AGAAAUUAGUGAGGAUAUGCAUAAAUUGUAGCUGCAGAAGGCACGGACCACAAGACAUGAGGAUCACCCAUGUGGUAUUUAGAU | 29.9 nM | 34.9 nM |  | 
GCAUAUCAGGGAGGAUAUGACAUGAGGAUCACCCAUGUAAUUAUGGCUCUGUCAGAAGGCCCAUCGUCACUAUAGUGACGAGAC | 370 nM | 139 nM |  | 
UCGGCGCGAGGAUAUACGUUUGCUUUUUUUUGUCGUUGCGUACAUGAGGAUCACCCAUGUAGAAGGCGCGCCGC | 16.7 nM | 31 nM |  | 
UUACUACAUGAGGAUCACCCAUGUCAGGAUAUUGUUUAUACCUUGGAAUACGUGUCAACAAGAAGGGACUAUAU | 22.9 nM | 23.4 nM |  | 
GUGGUCAGACAUGAGGAUCACCCAUGUGGAAUAAAUAAGGAGAAGGAUAUGCAAUAUAGGAUAUAGCAGAAGGUUUGGUUGGUG |  |  | 95.8 nM | 111 nM
UGAUCGAGAGAUCUUAGAUUCUGGUAGGAUAUACAUUUAAAACGCUUUACAUGAGGAUCACCCAUGUAGAAGGACUAGAGUCUA | 6.68 nM | 7.5 nM |  | 
ACAUGAGGAUCACCCAUGUAUUUGUAGGAUAUACACAAUUCUUUAUUACUCUAAUUAAUAUGUUUGUAGAAGGACACUGCAUGA | 9.71 nM | 9.52 nM |  | 
AGAGAUACGCUCGUCGGAAAGCGACAUGAGGAUCACCCAUGUAGAAGGCGAUGCGCAACUCGCAUUGAGGAUAUAUAGUGCAGC | 6.51 nM | 6.65 nM |  | 

Sequence | apparent Kd [1] | apparent Kd [2] | apparent Kd [3] | apparent Kd [4]
CGCCAGUGAGGAUAUCCAUCUGGAUCAGACUAGAUCCUGAUGGAGAAGGCACAUGAGGAUCACCCAUGUCGGCG | 18.5 nM | 19.5 nM |  | 
GUUUCACAUGAGGAUCACCCAUGUGAGGAUAUGGAUUCGCUGGCCGUAGCCAGUGGAUCCAGAAGGCGCAUGAU | 35.7 nM | 44 nM |  | 
UGAUCGAGAGAUCUUAGAUUCUGGUAGGAUAUACAUUAUGUAAAAUUUACAUGAGGAUCACCCAUGUAGAAGGACUAGAGUCUA | 6.19 nM | 14.8 nM |  | 
CGGGAGUCAGGAUAUACGAACAUGUCGCCAGAUGUCAUGGUACAUGAGGAUCACCCAUGUAGAAGGGAGGCGGU | 50.6 nM | 30.5 nM |  | 
CGGGCUGCCAGAGGAUAAUGGACAUGAGGAUCACCCAUGUGUCAGGAUAUGGGUUUCACAUGGACUCAGAAGGGACCAGCCCAA |  |  | 101 nM | 24.9 nM
UCAUUAUAAAUCCAUCAUAACUACAUGAGGAUCACCCAUGUGCAGGAUAUCGAUUUUUUAACUUUCGAGAAGGGCAAUUACAGA | 37.6 nM | 96.1 nM |  | 
CUGACGGCGACGACAUUUCCAGAACCAGAAGGUGAAGUCAACAUGAGGAUCACCCAUGUCUAUAUCAAGGAUAUGGUAGUGGGC |  |  | 301 nM | 92.2 nM
UUUUAACAUGAGGAUCACCCAUGUGAGGAUAUCGAAAUUUAUAUUUAUAUUUAUAAUACGAGAAGGCACAUUUU | 80.3 nM | 93.6 nM |  | 
UGGUACAUCGGAGGAUAUCAUGUAUAUACAUGAGGAUCACCCAUGUCGUACGAGAGUACGGAGAUUGAGAAGGCCGAUGUACCU |  |  | 39.4 nM | 15.3 nM
AAAGCAACAUGAGGAUCACCCAUGUAGGAUAUCGCUAUUGUAAUCAUGAAACAUGAUUACAAUAGCGAGAAGGACAUAUGCUUU | 6.77 nM | 9.48 nM |  | 
GAUAAGGGAGGAUAUACGGAACGGUUUAUGCUCAGUGAGGCACAUGAGGAUCACCCAUGUAGAAGGCCCGACAG | 28.2 nM | 120 nM |  | 
AGGAUCUCAGUCAGGAUAUGUGUCUUCAAAGUACGGCAGAAGGGACAUGAGGAUCACCCAUGUUAGCCACCUUU | 26.6 nM | 69.1 nM |  | 
UGGGUAAAUGUAGGAUAUCCAUAAUAAUAAUAAGGAGAAGGACAUGAGGAUCACCCAUGUACAGGGAAUUACCCAUUUCCUCUC | 1340 nM | 1170 nM |  | 
GUCCGGAGGGAGAAGGGCUAGGAGGUCCAGCUUAUGUGUGUUGCAACAUGAGGAUCACCCAUGUAGCAGGAUAUCCCUUUUACA | 47 nM | 233 nM |  | 
UUGGACGUCGUAGGAUAUGUAGGAUAUUCUUACAUGAGGAUCACCCAUGUUGACAUGGAAGAAGGACAGAAGGACGAUGUCCAU |  |  | 56.7 nM | 7.2 nM
GUGCUCGUGUGAGGAUAUGCUUCCGUUUCGGCUGCAGAAGGUACUAUUAUACAUGAGGAUCACCCAUGUCGCUUUUCUCCGGUG |  |  | 26.6 nM | 27.5 nM
GCGUGGUGUCUAGGAUAUGCCGUGCAACGAGGAGCAGAAGGAGACAUGAGGAUCACCCAUGUAAGCUUAGCCGCUCACAGAGGG | 26.8 nM | 73.7 nM |  | 
GCACUGGAUGUAGGAUAUCAGGACGAUAAGUCCUGAGAAGGACAUGAGGAUCACCCAUGUGCUUAAACCAGUGCAUAUAAUAUA | 12.2 nM | 18.4 nM |  | 
UCUUUGUUUGUGAGGAUAUCGAUAAAAUGGAUUGUCGAGAAGGCACAUGAGGAUCACCCAUGUGUGGGACAGCA | 22.3 nM | 74.9 nM |  | 
AUGCCCUGAGGAUAUCUCAUCUCGCACAUGAGGAUCACCCAUGUUCUUCUCUGGGUUUCGAGAGAAGGCAGGCCUA | 701 nM | 366 nM |  | 
AAAAAACAUGAGGAUCACCCAUGUCUUCGGACGUGAGGAUAUGUACAGACUUCGGUCUGUACAGAAGGCACGUCAA |  |  | 31.3 nM | 19.2 nM
GGAAGACAAAGUCUUCCAUUACGAACAUGAGGAUCACCCAUGUAGGAUAUGCUACUCAAAGAGUAGCAGAAGGACAUGUGUCUU | 27.4 nM | 120 nM |  | 
ACCAAUGCAGGAUAUACAUGAGGAUCACCCAUGUAUAACCUACAUAGAUGAUUAUUAUGUAGAAGGGUAUUGGA | 13.2 nM | 12.9 nM |  | 
AGAAACUACGAGAAGGACAUAUGACCAAGACUAAACAUGAGGAUCACCCAUGUAGGAUAUCGUAGUUUCAGGAUCGUGAGAUCA | 5.81 nM | 12.2 nM |  | 
GGUUGUCAAAGACAACCAUAACGAACAUGAGGAUCACCCAUGUAGGAUAUGCUACUCAAAGAGUAGCAGAAGGACAUGUGCCUU | 37.6 nM | 326 nM |  | 
GAGUAGUUGGGAGGAUAUCGAUUGUUAUAGAAUCGAGAAGGUUCUAACAUGAGGAUCACCCAUGUAGGACUAUUCCUGUGUAUC |  |  | 71.8 nM | 65.4 nM
AAUGAGCAGUAGAAGGCAUGUCUACGGACAUGAGGAUCACCCAUGUAGUGAAUCCGAAAGGAGCAUGAGGAUAUACUGCUCUAA |  |  | 143 nM | 27.3 nM
